Sampled rows, rich in hits. Any-hit rate of the full collection: about 3.1%.
Ecoli rRNA inh: reduced GFP signal of wild-type E. coli, primary screen, bacterial rRNA inhibitor project, GFP/RFP fluorescence, OD600, single point | 1.6% of 350,000 active | AID 720706, 2013 | E. coli WT GFP vs humanized-ribosome RFP mutants, 24 h; active compounds read low; DMSO median 0, no signal -100 | GFP signal change (wild-type ribosome), % (test concentration not listed);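 active = significant combined selectivity score with lowered wild-type GFP, culture density cut under 30%, mutant RFP and density less affected; inactive = any of these conditions unmet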
HIV Env fusion: inhibitors of HIV-1 Env-driven cell-cell fusion, primary screen, HeLa-JRFL effector, CEM21 target cells, luciferase; 1.1% of 360,000 active; AID 651610, 2012; inhibition, % at 12.3 µM;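 active = mean replicate inhibition score of at least 50 and every replicate individually at or above 50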;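 also: 0% = plate neutral controls and 100% = maraviroc near 300 nM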
GSIS activator: GLuc luminescence reporter in INS-1E cells, primary screen for activators of glucose-dependent secretion of insulin; INS-1E GLuc reporter insulin secretion, 2-3 h; activation, % at 16.6 µM; 0.61% of 370,000 active; AID 743287, 2014;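 active = lowest replicate activation of at least 40%, so every replicate reaches that level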;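 also: 0% = median of neutral control wells and 100% = median of IBMX positive control wells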
miR-122 sensor: miR-122 Renilla sensor signal increase in Huh7, primary screen, miR-122 inhibitor project, cell-based, single point, plate reader; AID 602342, 2012; activation (reporter increase), % at 12.5 µM; Huh7 miR-122 Renilla luciferase sensor, 48 h; neutral wells = 0, positive control = 100; 0.3% of 340,000 active;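 active = mean replicate activation score at least 90 and every replicate individually at or above 90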;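 also: higher luciferase means less miR-122 activity so hits act as miR-122 inhibitors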
Cneo AK release: Cryptococcus neoformans cell lysis inducers, primary screen, AK release luminescence, single concentration | C. neoformans lysis, adenylate kinase release luminescence, 4 h; normalised: neutral wells 0, clomiphene wells 100 | lysis activity, % at 15 µM | 0.2% of 360,000 active;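 active = mean lysis activity across replicates of at least 80%, whatever share of replicates individually reach that level; inactive = mean lysis activity below 80%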
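Material – Cryptococcus neoformans yeast cells · Quantity – 5 × 10^6 yeast cells/mL · Buffer or medium – YPD medium · Compound – single dose · Timing – 4 h static compound exposure, 37 °C, read 1 h post-reagent · Signal – adenylate kinase release luminescence · Read-out basis – lysis from increased AK signal · Benchmarks – Clomiphene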
CFTR F508del cor: F508del CFTR correction, initial screen, CFBE line, single point; AID 720511, 2013; CFBE cells, YFP halide quenching; stimulated with forskolin plus potentiator P3; % fluorescence drop versus neutral controls; activity (quench increase), % at 7.58 µM; 0.36% of 350,000 active;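 active = mean added fluorescence quench of at least 8% versus neutral control, with both replicates also reaching 8%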;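 also: cells transiently co-express mutant CFTR-F508del with the halide-sensitive YFP; corrector assay measuring rescue of mutant channel to the surface after 24 h compound exposure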
Starred values were filed as active, the others as inactive; ? = inconclusive; nt = not tested or not shown; [ ] = another dose, or the depositor's remark.

SMILES	Ecoli rRNA inh	HIV Env fusion	GSIS activator	miR-122 sensor	Cneo AK release	CFTR F508del cor
CCCc1cn(CC[C@@H]2CC[C@H](NC(=O)Nc3ccccc3F)[C@@H](CO)O2)nn1	-1	1[16.7 µM]	-1	-6[16.7 µM]	0	1
Cc1cccc(S(=O)(=O)N2C[C@@H]3N[C@H](C2)C3c2ccc(-c3ccccc3C)cc2)c1 (stereo not given in full)	-62	nt	35	nt	nt	-6
Clc1ccc(-c2nc(NCCCN3CCOCC3)c3ccccc3n2)cc1	-17*	27	-22	-6	2	2
O=C(Cn1cc(C(=O)C(F)(F)F)c2ccccc21)Nc1ccccc1F	9	-2	nt	7	-1	nt
C[C@@H]1CN([C@@H](C)CO)C(=O)c2cc(NS(=O)(=O)c3ccc(Cl)cc3)ccc2O[C@H]1CN(C)CC1CC1	-2	-14[16.7 µM]	-1	-2[16.7 µM]	-2	-2
Cc1noc(C)c1NC(=O)Nc1ccc2c(c1)C(=O)N([C@@H](C)CO)C[C@@H](C)[C@@H](CN(C)S(=O)(=O)c1ccc(F)cc1)OCCCC[C@H](C)O2	1	-16[16.7 µM]	-12	4[16.7 µM]	5	1
Cc1ccc(S(=O)(=O)N(C)C[C@H]2Oc3ccc(NC(=O)Nc4ccc5c(c4)OCO5)cc3C(=O)N([C@H](C)CO)C[C@H]2C)cc1	-1	11[16.7 µM]	-19	56[16.7 µM]	1	2
COc1ccc(NC(=O)Nc2ccc3c(c2)CC(=O)N([C@H](C)CO)C[C@@H](C)[C@H](CN(C)C(=O)Nc2ccc(C(F)(F)F)cc2)O3)cc1	-6	-20[16.7 µM]	1	-5[16.7 µM]	66	0
C[C@H](CO)N1C[C@H](C)[C@H](CN(C)C(=O)C2CCCCC2)OCCCC[C@H](C)Oc2ccc(NC(=O)Nc3ccc4c(c3)OCO4)cc2C1=O	-1	78*[16.7 µM]	-18	-9[16.7 µM]	-1	1
O=C1c2ccccc2C(c2nnnn2Cc2ccccc2)N1CCc1ccc(O)cc1 (stereo not given)	-28*	-27	-25	nt	nt	-1
O=C(NCC[C@@H]1CC[C@@H](NC(=O)C2CC2)[C@H](CO)O1)Nc1ccc(Cl)cc1	-33	-2[16.7 µM]	-11	nt	-5	2
CCC(=O)N1CC2(C1)[C@H](c1ccccc1)[C@@H](CO)N2CC1CCOCC1	2	nt	14	nt	nt	2
CCCNC(=O)N1CC2(CCN(S(=O)(=O)c3cccc(OC)c3)CC2)c2c(n(C)c3cc(OC)ccc23)[C@@H]1CO	-3	-6[16.7 µM]	-5	nt	nt	5
CCCNC(=O)c1nnsc1S(=O)c1ccc(Cl)cc1 (stereo not given)	-39	3	115*	nt	nt	nt
Cc1ccccc1-c1cnc2c(c1)C(=O)N([C@@H](C)CO)C[C@@H](C)[C@H](CN(C)C(=O)c1ccc(F)cc1)O2	-7	-11[16.7 µM]	-13	nt	-2	5
CCCCn1c(SCC(=O)Nc2nnc(C)s2)nc2c1c(=O)n(C)c(=O)n2C	nt	5	16	-6	-2	nt
C[C@H]1CN([C@@H](C)CO)C(=O)c2cc(Br)cnc2O[C@H]1CN(C)C(=O)NC1CCCC1	3	19[16.7 µM]	20	-23[16.7 µM]	nt	1
COc1ccccc1C#Cc1cnc2c(c1)C(=O)N([C@H](C)CO)C[C@H](C)[C@@H](CN(C)C(=O)CC1CC1)O2	-8	12[16.7 µM]	-26	-7[16.7 µM]	-1	-3
O=C(N[C@@H]1CC[C@@H](CCn2cc(-c3ccccc3)nn2)O[C@H]1CO)c1cnccn1	1	1[16.7 µM]	0	nt	96*	-1
CCOc1ccc2nc(SCC(=O)Nc3cccc(S(=O)(=O)NC4=NCCCCC4)c3)[nH]c2c1	-27*	0	-5	-6	-5	-1
C[C@@H]1CN([C@@H](C)CO)C(=O)c2cc(N(C)C)ccc2O[C@@H]1CN(C)C(=O)Nc1ccc(C(F)(F)F)cc1	-24	nt	-17	3[16.7 µM]	117*	2
N=c1c2ccccc2nnn1-c1ccccc1[N+](=O)[O-]	-4	-33	-6	161*	nt	1
O=C(NCC[C@H]1CC[C@@H](NS(=O)(=O)c2ccc(Cl)cc2)[C@@H](CO)O1)c1ccc2c(c1)OCO2	-6	nt	1	nt	1	-1
O=C1c2ccccc2C(c2nnnn2Cc2ccccc2)N1CCc1ccccc1F (stereo not given)	-21*	-5	-4	nt	nt	0
COC(=O)c1sc(NC(=O)/C=C/c2ccc(C)cc2)nc1C	nt	-7	67*	nt	nt	nt
SMILES	Ecoli rRNA inh	HIV Env fusion	GSIS activator	miR-122 sensor	Cneo AK release	CFTR F508del cor
O=C(CSc1cccc[n+]1[O-])C12CC3CC(CC(C3)C1)C2	-27*	-7	-3	nt	nt	-5
COc1ccc(NC(=O)CNCCC2=CCCCC2)cc1	13	60*	-22	-4	0	nt
S=C1SCN(Cc2cccnc2)CN1Cc1ccccc1	-29*	-2	9	4	1	-3
C[C@H]1CN([C@@H](C)CO)C(=O)c2cccc(NC(=O)c3ccncc3)c2O[C@@H]1CN(C)Cc1ccc(C(F)(F)F)cc1	-15	-2[16.7 µM]	-6	108*[16.7 µM]	49	0
NC(=O)COc1ccc(Nc2nnc(-c3ccc(O)cc3)c3ccccc23)cc1	-25*	3	-26	-11	1	0
CC[C@@]1(C(=O)OC)N[C@H](CN(C)C(=O)Nc2ccc(C(F)(F)F)cc2)[C@@H]2C(=O)N(Cc3ccccc3)C(=O)[C@@H]21	-8	85*	-21	2	1	3
Cc1ccc(C(=O)Nc2cnc3ccccc3c2)cc1	nt	94*	nt	5	-8	nt
C[C@H](CO)N1C[C@H](C)[C@@H](CN(C)Cc2ccc(C(F)(F)F)cc2)Oc2ccc(N(C)C)cc2C1=O	-2	?	-16	98*[16.7 µM]	nt	0
CO[C@@H]1CN(C)C(=O)c2cc(NC(=O)C3CC3)ccc2OC[C@@H](C)N(Cc2ccc(F)cc2)C[C@H]1C	0	nt	-3	-6[16.7 µM]	0	-1
COc1ccc(Cl)cc1NC(=O)C1CC(c2c(F)cccc2Cl)=NO1 (stereo not given)	-30*	-2	-2	5	-4	1
CCn1cc(/C=C(\NC(=O)c2ccccc2)C(=O)NCCCn2ccnc2)c2ccccc21	-2	-30	nt	165*	0	1
Cc1cccc(-c2nn(-c3ccccc3)cc2C(=O)Nc2cccc(S(=O)(=O)NC3=NCCC3)c2)c1	-3	2	4	152*	5	1
CC(=O)Nc1cn(-c2ccccc2)nc1-c1ccccc1	2	7	-5	-2	nt	-2
CCCC(=O)Nc1ccc2c(c1)C(=O)N(C)C[C@@H](OC)[C@@H](C)CN(CC1CCOCC1)[C@H](C)CO2	0	nt	11	7[16.7 µM]	nt	3
COc1ccc(C2c3c(ncn(CCCO)c3=N)Oc3ccc4ccccc4c32)cc1OC (stereo not given)	-18	-25	nt	0	3	3
C[C@@H]1CN([C@H](C)CO)C(=O)c2cc(NC(=O)c3ccncc3)ccc2O[C@@H]1CN(C)S(=O)(=O)c1ccc(Cl)cc1	0	nt	0	179*[16.7 µM]	-2	-1
COc1ccccc1C(=O)Nc1ccc2c(c1)OC[C@@H](C)N(C)C[C@H](C)[C@@H](OC)CN(C)C2=O	0	3[16.7 µM]	3	-10[16.7 µM]	-1	0
